RAM inhibit – blocks the yeast RAM network | S. cerevisiae dse1pr::URA3 reporter, 5-FOA growth OD615, 2 d; analog-sensitive cbk1-as2 kinase mutant strain | inhibition, % at 50 µM | 1.8% of 190,000 active | AID 868;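 active = inhibition above a set limit, 3 SD over mean compound inhibition, cut at about 8.4% in these data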;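 note: 0% = DMSO-only wells with no growth and 100% = 10 µM 1-NA-PP1 full growth; inhibition rescues growth on 5-FOA so higher OD means more RAM inhibition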
Yeast life ext – extends the lifespan of yeast; inhibition of the nicotinamide effect, % at 10 µM; S. cerevisiae growth with nicotinamide, OD615; deaD strain in restrictive glucose medium; 0.68% of 130,000 active;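 active = inhibition above a set limit, placed 3 SD over the median of all compounds, cut at about 26% in these data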;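 note: 0% = nicotinamide-treated wells and 100% = cells grown without nicotinamide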
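Material: Modified budding yeast, DeaD strain | Medium: Restrictive glucose medium | Probe or stimulus: 1.5 mM nicotinamide | Dosing: Single dose 10 µM compound, 0.25% DMSO | Times: 48 h at 30 °C | Technique: OD615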
WT yeast gro inh – growth inhibition of WT yeast, mitochondrial fusion screen | mitochondrial fusion phenotypic screen, WT strain | inhibition, % at 10 µM | 2.1% of 190,000 active | AID 1362; in the data active = inhibition above about 58%; tested in S. cerevisiae
Yeast growth inh – reduces growth of yeast BB579 in restrictive medium. inhibition, % at 10 µM. 0.51% of 140,000 active. S. cerevisiae BB579 growth, OD615, 48 h;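 active = inhibition above a set limit, 3 SD over the mean compound inhibition, cut at about 44% in these data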
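Assay system: S. cerevisiae DeaD strain BB579 yeast. Medium: CSMM-D restrictive synthetic medium containing dextrose (glucose). Times: 4 h cell preincubation, 48 h compound exposure, 30 °C humidified. Signal: OD615 turbidity measurement. Benchmarks: positive control amphotericin B 10 µg/mL.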
KCC2 mod – modulates chloride dependent transport by human KCC2; Q9H2X9; KCC2 cells, thallium flux FluoZin-2 fluorescence; B-score of Tl+ flux slope (higher = more flux/activation; lower = inhibition) at 10 µM; 2.2% of 190,000 active; AID 1456;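 active = thallium flux slope and its plate-corrected score both differing from the plate sample mean at a set confidence after two filtering rounds, in either direction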;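 note: slope of fluorescence scaled to starting intensity during 10 to 20 s after thallium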
Target sequence (Q9H2X9 whole entry, looked up): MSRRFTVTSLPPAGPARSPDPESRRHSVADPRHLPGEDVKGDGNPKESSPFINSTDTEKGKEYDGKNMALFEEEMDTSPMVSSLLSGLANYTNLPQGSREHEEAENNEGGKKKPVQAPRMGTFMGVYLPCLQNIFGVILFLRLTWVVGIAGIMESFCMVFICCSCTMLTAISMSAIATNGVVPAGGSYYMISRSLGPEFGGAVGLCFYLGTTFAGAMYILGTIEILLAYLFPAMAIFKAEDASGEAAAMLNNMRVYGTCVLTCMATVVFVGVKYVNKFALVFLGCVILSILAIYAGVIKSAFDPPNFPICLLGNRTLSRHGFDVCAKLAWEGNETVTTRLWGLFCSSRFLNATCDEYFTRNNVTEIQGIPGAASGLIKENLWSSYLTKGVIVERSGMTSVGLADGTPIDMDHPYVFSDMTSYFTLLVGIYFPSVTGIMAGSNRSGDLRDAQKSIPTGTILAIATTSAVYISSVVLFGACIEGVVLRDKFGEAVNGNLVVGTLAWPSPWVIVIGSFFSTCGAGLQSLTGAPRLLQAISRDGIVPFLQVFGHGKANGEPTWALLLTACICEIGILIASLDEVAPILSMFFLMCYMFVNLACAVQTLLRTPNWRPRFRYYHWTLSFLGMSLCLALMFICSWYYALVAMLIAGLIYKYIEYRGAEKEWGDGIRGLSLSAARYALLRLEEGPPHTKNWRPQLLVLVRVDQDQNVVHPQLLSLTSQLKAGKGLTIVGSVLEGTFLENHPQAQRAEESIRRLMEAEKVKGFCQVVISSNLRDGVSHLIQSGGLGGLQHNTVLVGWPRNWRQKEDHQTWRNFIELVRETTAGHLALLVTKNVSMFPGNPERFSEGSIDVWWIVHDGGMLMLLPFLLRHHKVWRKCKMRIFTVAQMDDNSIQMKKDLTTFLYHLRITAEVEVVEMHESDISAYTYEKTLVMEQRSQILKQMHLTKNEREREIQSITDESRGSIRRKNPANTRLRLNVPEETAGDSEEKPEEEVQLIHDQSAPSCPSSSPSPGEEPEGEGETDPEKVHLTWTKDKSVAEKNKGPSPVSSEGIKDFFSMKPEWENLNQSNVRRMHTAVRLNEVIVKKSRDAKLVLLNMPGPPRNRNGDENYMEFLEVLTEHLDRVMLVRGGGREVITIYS
An asterisk follows results filed as active; . = not tested or not shown. Most compounds without a hit are left out; they make up all but 5.5% or so of the library.

SMILES	RAM inhibit	Yeast life ext	WT yeast gro inh	Yeast growth inh	KCC2 mod
COc1ccc(NC(=O)COC(=O)c2c3c(nc4ccccc24)CCCC3)cc1	0.9	-12.7	8.2	-45.4	-0.484
Cc1cccc(N2C(=O)/C(=C\c3ccc(OC(F)F)cc3)c3ccccc3C2=O)c1	4.9	47.2*	6.8	-26.6	-0.821
COc1ccc(C(C(=O)Nc2ccc(C(C)C)cc2)N(C)C(=O)c2ccc(=O)[nH]c2)cc1 (configuration not stated)	9.0*	.	-2.8	.	1.12
Cc1ccc(NC(=O)CS(=O)CC(=O)N(c2ccc(C)cc2)C(C)C(=O)NC2CCCCC2)cc1 (configuration not stated)	0.6	.	5.0	-10.3	1.73
O=C(CSc1nc2ccccc2[nH]1)Nc1cccc(S(=O)(=O)N2CCOCC2)c1	3.6	.	3.9	.	-0.25
CC(C)c1nc(CN(C)C(=O)N[C@H](C(=O)N[C@@H](Cc2ccccc2)C[C@H](O)[C@H](Cc2ccccc2)NC(=O)OCc2cncs2)C(C)C)cs1	.	.	0.6	.	-2.56
CC(C)(C)c1cc(C(=O)Nc2ccccc2)ccn1	0.0	.	1.5	8.8	2.58
COc1cccc(CNCc2ccc(SC)cc2)c1OC	0.7	2.6	-4.4	-77.0	0.331
CC1CCCCN1c1nnc(NC(=O)c2cc(-c3ccc(Br)cc3)on2)s1 (configuration not stated)	3.0	-11.0	68.2*	-29.6	2.43
O=C(O)C1C2CCC(O2)C1C(=O)NCc1ccc(Cl)cc1 (configuration not stated)	1.2	2.7	0.6	16.9	0.801
Cc1cccc(NC2=NC(=S)N(c3ccc(C(=O)O)cc3)C23CCCCC3)c1	2.0	-11.9	-13.9	-57.9	-0.00649
O=C(OCc1nnc(-c2ccccc2)o1)c1ccc(Cl)cc1	0.9	.	-4.0	.	0.00667
CC1(c2ccc(Cl)cc2Cl)OCC(Cn2ccnc2)O1 (configuration not stated)	1.6	9.2	72.6*	-35.6	-0.442
Cn1cc(/C=N/n2cnc3sc4c(c3c2=O)CCCC4)c2ccccc21	2.9	-14.4	17.9	2.1	-2.7
CC(C)CC(=O)Nc1ccc(C(=O)NNC(=S)NC(=O)C2CCCCC2)cc1	8.4*	0.0	31.2	-8.7	.
Cc1ccc(-n2nnnc2C(Cl)(Cl)c2nnnn2-c2ccc(C)cc2)cc1	1.6	13.0	94.9*	8.8	0.245
CC(C)CNC(=O)CN(C1CCCCC1)S(C)(=O)=O	0.5	-0.7	12.7	43.6*	-0.374
Cc1ccc(COc2ccsc2-c2n[nH]c(=S)n2C)cc1	4.0	-2.4	-16.9	-24.1	.
S=C(NCCSCc1ccc(Cl)cc1)Nc1ccccc1	4.5	-15.0	78.8*	9.7	0.396
CCc1nn(C(C)C(=O)N2CCN(Cc3ccccc3)CC2)c(=O)c2cc3occc3n12 (configuration not stated)	0.0	-6.3	58.1*	-27.1	-1.7
N#Cc1c(Cl)nc2c(c1C#N)CCCC2	.	.	.	.	-0.0618
CC(=O)c1ccc(-c2nnc(CCC(=O)N(C)Cc3c(C)nc4ccccn34)o2)s1	1.4	.	-4.6	.	.
CCN(CC)CCN(C(=O)c1c(F)cccc1F)c1nc2cc(C)cc(C)c2s1	-0.4	.	59.4*	.	-1.93
CC1=NN(c2nc(-c3ccc(C)cc3)cs2)C(=O)C1N=Nc1cccc(C)c1 (configuration not stated)	5.4	-3.3	2.2	-1.2	2.64
CCCCSc1nnc(-c2ccccc2N)c(=O)[nH]1	2.3	-1.9	25.0	-34.4	-1.15
SMILES	RAM inhibit	Yeast life ext	WT yeast gro inh	Yeast growth inh	KCC2 mod
COc1ccc2cc(-c3[nH]ncc3CN3CCCN(c4ccccc4)CC3)ccc2c1	0.6	.	84.2	.	.
O=C(c1ccc(Oc2ccccc2)cc1)c1nc2c(n1O)CCCC2	-1.4	-8.7	26.8	-34.5	.
CCCc1cc(C(=O)Cc2ccc(F)cc2)c(O)cc1O	-2.1	-22.6	81.6*	92.5*	-1.63
CC1(C)CC(=O)C(C=Nc2ccc3[nH]ncc3c2)=C(O)C1	0.7	-13.1	84.2*	-16.2	.
N#Cc1nc(Cc2cccc3ccccc23)oc1NCCN1CCCCC1	0.8	-5.1	-19.1	-10.8	-4.34*
Cc1cccc(C(=O)Nc2nc(C)c(C(=O)Nc3ccc4c(c3)CCC4)s2)c1	8.6*	-15.6	10.7	-42.1	-0.18
O=C(Nc1nnc(CCS(=O)(=O)c2ccc3ccccc3c2)s1)c1ccc([N+](=O)[O-])cc1	8.4*	5.2	-1.9	-27.9	0.845
CCCCC(=O)NC(=S)NNC(=O)CCc1ccccc1	.	.	.	.	6.86
CC1CCC2(CC1)NC(CO)(CO)CO2 (configuration not stated)	0.2	.	6.3	-7.5	-1.25
COc1cccc2cc(C(=O)N3CCc4ccccc43)c(=O)oc12	0.5	8.8	83.2*	-41.7	.
Cn1cc(Br)c(-c2cccc(NC(=O)CCC(=O)O)c2)n1	.	.	.	.	0.668
Cc1ccc(NC(=O)c2ccc(Nc3c([N+](=O)[O-])cc([N+](=O)[O-])cc3[N+](=O)[O-])cc2)cc1	6.0	-1.5	59.8*	-30.8	0.355
O=C1COc2ccc(N3C(=O)C=CC3=O)cc2N1	1.6	.	4.2	.	0.829
CNc1nc(-c2ccc(OC)cc2)c(-c2ccc(OC)cc2)s1	1.1	.	68.3*	.	0.881
N#C/C(=C\Nc1ccccc1O)c1nc2ccccc2o1	5.6	-6.4	63.3*	0.2	0.0257
O=C(O)/C=C/C(=O)Nc1ccc(Oc2ncnc3cc(Cl)ccc23)nc1	.	.	.	.	0.269
CCOc1ccc(/C=C2\SC(N3CCc4ccccc4C3)=NC2=O)cc1	6.1	-2.3	35.6	-7.2	-0.919
COc1ccc2c(c1OC)C(=O)OC2Nn1cncn1 (configuration not stated)	1.2	50.7*	-21.1	-56.5	0.663
O=C(c1ccccc1SCc1ccccc1)N1CCCCCC1	0.4	.	6.1	.	-2.56
CCOc1ccc(CC(=NCCc2ccccc2)C2=C(O)CC(C)(C)CC2=O)cc1OCC	5.0	1.4	21.3	-23.8	-0.672
COc1ccc(C(=O)C(CN2CCCC2)c2ccccc2)cc1 (configuration not stated)	2.4	9.1	11.2	-19.1	.
CCOc1ccc(Nc2nc(N3CCCCC3)nc(N3CCCCC3)n2)cc1	-1.0	-14.2	60.6*	-59.3	0.729
O=c1c2c(-c3cccs3)csc2[nH]c(=S)n1-c1ccccc1	6.2	-18.8	-6.4	-62.0	2.4
C=C(C)C1Cc2c(C)nn(-c3nc(C)cc(C)n3)c2C1 (configuration not stated)	0.0	-8.8	63.9*	-4.8	-0.978
CC(C)N=c1scc(-c2cccs2)n1/N=C/c1ccc(O)c(O)c1O	1.7	2.0	81.8*	96.2*	-0.107
S=C1Nc2ccccc2Sc2ccc(Cl)cc21	0.7	1.9	13.8	-14.9	16.4*
COc1ccc(NC(=O)c2c(C(F)(F)F)nn(C)c2SCc2ccccc2)cc1	4.4	15.0	20.4	-15.7	-0.872
COCCCNC(=O)/C=C1\Sc2ccccc2N(Cc2ccccc2F)C1=O	2.5	.	5.7	.	-2.19
